Compounds with a hit are over-represented: about 4.6% of the library has one in this group of screens.
p97 ATPase inh: human p97 ATPase inhibition. P55072. recombinant p97 ATPase, Kinase-Glo ATP luminescence, 3 h. inhibition, % at 8 µM. hit rate 0.42% among 220,000; in the data active = inhibition above about 15%
NF-kB neuron act: compounds increasing NF-kB expression in human neuronal cells; NF-kB reporter expression; stronger effect = higher value; AID 1239; hit rate 1.6% among 190,000; fold change at 12.5 µM; in the data active = fold change above about 3.3
STAT1 activator: increases IFN-gamma driven STAT1 reporter signal; hit rate 2.6% among 200,000; activation (% of control), % at 5.5 µM; NIH 3T3 STAT1-luciferase reporter, luminescence; 100% = IFN-gamma alone, no compound;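 active = activation above the screen-wide mean activation plus 3 SD, cut at about 130% in these data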
APP 5'UTR act: APP 5'UTR luciferase reporter activation; SH-SY5Y APP 5'UTR luciferase reporter, luminescence; zero percent = DMSO vehicle wells; activation, % at 2 µM; hit rate 1% among 190,000;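 active = activation above a set limit, based on mean plus 3 SD of controls, cut at about 140% in these data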
Mdm2 ligase inh: inhibitors of human Mdm2 E3 ubiquitin ligase | Q00987 | cell-based MDM2 ubiquitination luciferase reporter, 2 h; 0 = plate control, 100 = twice control, blank-subtracted | signal enhancement, % at 5 µM | hit rate 0.11% among 210,000;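 active = signal enhancement of 30% or more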;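 note: luminescence tracks abundance of the self-degrading MDM2-luciferase fusion protein; higher signal means inhibition of MDM2 E3 ligase activity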
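Buffer or medium: Cells held in DMEM | Assay system: Stable mammalian line carrying autodegrading MDM2–luciferase fusion reporter | Quantity: 2000 cells/well | Times: 4 h settle plus 2 h compound, 37 °C | Doses: One concentration, 5 µM, with 0.2% DMSO | Technique: Luminescence with SteadyLite reagent, 15 min at room temperature | Benchmarks: Plate controls and plate blanks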
Wee1 degr inh: inhibitors of human Wee1 degradation; reporter increase, % at 5 µM; hit rate 1.2% among 220,000; HeLa Luc-Wee1K328M stability, luciferase luminescence; 100% = proteasome inhibitor MG132 effect; P30291;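 active = activation above the mean of all tested compounds plus 3 SD, set per screening run, cut at about 8.8% in these data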;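 note: cells exposed to compound for 20 h before luminescence read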
Target sequence (P30291 whole entry K328M): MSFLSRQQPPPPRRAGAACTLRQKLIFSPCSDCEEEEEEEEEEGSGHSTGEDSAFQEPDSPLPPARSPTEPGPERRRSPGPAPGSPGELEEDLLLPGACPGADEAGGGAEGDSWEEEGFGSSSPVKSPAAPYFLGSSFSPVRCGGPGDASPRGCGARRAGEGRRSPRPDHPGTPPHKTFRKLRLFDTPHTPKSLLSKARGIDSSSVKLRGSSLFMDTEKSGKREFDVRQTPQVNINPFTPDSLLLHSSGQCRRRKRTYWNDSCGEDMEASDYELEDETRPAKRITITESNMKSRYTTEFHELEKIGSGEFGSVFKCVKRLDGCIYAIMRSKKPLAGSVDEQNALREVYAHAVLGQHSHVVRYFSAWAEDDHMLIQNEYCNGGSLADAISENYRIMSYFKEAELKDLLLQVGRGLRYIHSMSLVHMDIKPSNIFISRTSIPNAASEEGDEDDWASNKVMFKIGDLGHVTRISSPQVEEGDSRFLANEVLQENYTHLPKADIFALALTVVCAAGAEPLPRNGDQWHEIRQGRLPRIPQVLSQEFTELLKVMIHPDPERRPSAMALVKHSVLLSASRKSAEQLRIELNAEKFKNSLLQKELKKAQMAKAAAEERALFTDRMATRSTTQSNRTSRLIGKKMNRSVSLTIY
A number is an active result; . = inactive; / = not tested or not shown.

SMILES | p97 ATPase inh | NF-kB neuron act | STAT1 activator | APP 5'UTR act | Mdm2 ligase inh | Wee1 degr inh
Cc1ccc(C2=NC(=O)/C(=C/c3cc(O)c(O)c(Br)c3)S2)cc1 | 31 | . | . | . | . | .
O=C(O)c1ccc(N/N=C/C(Br)=C/c2ccccc2)cc1 | 15 | / | / | / | . | .
CC(C)Sc1nnc(Nc2ccccc2)s1 | . | . | 138 | . | . | .
CN=c1scc(-c2cccs2)n1/N=C/c1ccccc1O | . | . | . | . | . | .
CCOC(=O)c1cc(C(=O)OCC)c(=O)[nH]c1N1CCCC1 | . | . | . | . | . | .
CCOC(=O)C(=O)Nc1cc(C)on1 | . | . | . | . | . | .
O=C(Nc1nc2ccccc2s1)c1cccc(S(=O)(=O)N2CCc3ccccc32)c1 | . | / | / | / | / | .
O=C(/C=C/c1ccc(Br)cc1)NC(=O)c1ccccc1O | . | 3.9 | . | . | . | .
COc1ccc(N2C(=O)C3CCCN3C2c2ccc(C)o2)cc1 (centres undefined) | . | . | . | . | . | .
Cc1nn(-c2ccccc2)c(Cl)c1/C=N/Nc1ccc(S(=O)(=O)Nc2ccccc2C(=O)O)cc1[N+](=O)[O-] | . | . | . | . | . | .
Fc1ccc(-c2nc3n(n2)Cc2ccccc2-3)cc1 | . | 6.7 | . | 173 | . | .
Cc1cccc(NC(=O)CSc2nc(N)c(NC(=O)c3cccs3)c(=O)[nH]2)c1 | . | . | . | . | / | 9.3
COc1ccc(-c2csc(N)n2)cc1 | . | . | . | . | . | .
COc1nc(-c2ccccc2)ccc1-c1noc(-c2cccs2)n1 | . | / | . | . | / | .
CCCNC(=O)OCc1cccnc1Sc1ccc(C)cc1 | . | . | . | . | . | .
c1ccc(Oc2ccc(-c3ccnc4nc(N5CCOCC5)nn34)cc2)cc1 | . | . | . | . | . | 9.3
COc1cccc(-c2noc(-c3cccs3)n2)c1 | . | 8.4 | 139 | . | . | .
O=c1cc(CN2CCc3ccccc3C2)nc2sccn12 | . | 3.53 | . | . | . | .
N/C(=N\OC(=O)c1cccc(Br)c1)c1ccccc1 | . | 5.3 | . | . | . | .
O=C1c2ccccc2C(=O)c2cc(NC(=O)C3CC3)ccc21 | . | 4.5 | 130 | 139 | . | .
CC1(C)Cc2c(sc3nc(-c4ccccc4)oc(=O)c23)CO1 | . | . | . | . | / | .
CC1CN(C(=S)SCCN2Cc3ccccc3C2=O)CC(C)O1 (centres undefined) | . | . | . | . | . | .
c1ccn2cc(CSC3=NCCS3)nc2c1 | . | . | 130 | . | . | .
O=c1c2ccccc2nnn1COc1ccc(Cl)cc1Br | . | . | 133.0 | . | . | .
CCC(=O)Nc1cc(C(=O)OCC(=O)c2ccccc2)ccc1C | . | . | 143.7 | . | . | .
SMILES | p97 ATPase inh | NF-kB neuron act | STAT1 activator | APP 5'UTR act | Mdm2 ligase inh | Wee1 degr inh
C=CCn1c(COc2ccc(Cl)cc2)nnc1SCC(=O)c1c(N)n(C)c(=O)n(C)c1=O | . | . | . | . | . | 10
Cc1ccc(C(=O)NC2CCSC2=O)cc1 (centres undefined) | . | . | . | / | . | .
CN(Cc1cccs1)C(=O)CCc1c[nH]c2ccccc12 | . | . | . | . | . | .
N/C(=N\OC(=O)/C=C/c1ccccc1)c1ccccc1 | . | 5.9 | 138 | 136 | . | .
C/C(CC(=O)Nc1ccc(Cl)c(Cl)c1)=N\NC(=O)C(=O)N1CCCCC1 | . | . | . | . | . | .
Cc1cc(C)n(-c2ccc(C(=O)Nc3cccnc3)cc2)n1 | . | / | / | / | . | .
Cc1onc(-c2c(Cl)cccc2Cl)c1C(=O)O/N=C(\C#N)c1ccccc1 | 15 | / | / | / | . | .
Cn1cc(/C=C/C(=O)c2ccccc2)c2ccccc21 | . | / | / | 200 | / | .
CCCCNc1ncnc2c1cnn2-c1ccccc1 | . | 5.65 | 134.2 | . | . | .
O=C1CCCc2nc(N3CCc4ccccc43)ncc21 | . | 8 | 150 | . | . | .
COC(=O)c1sc2ccccc2c1NC(=O)c1ccc(S(=O)(=O)N2CCC(C)CC2)cc1 | . | . | . | . | . | .
COc1ccc(-c2cc3nc4c(c(=O)n3[nH]2)CCC4)cc1 | . | . | . | . | . | .
CN(Cc1ccccc1)S(=O)(=O)c1ccc(N2CCOCC2)nc1 | . | / | / | / | . | .
COc1cc(NC(=O)c2cc3nc(C)cc(C)n3n2)c(OC)cc1Cl | . | . | 131.9 | . | . | .
CCCCN(C)C(=O)c1cc2cc3ccc(OC)cc3nc2s1 | . | . | . | 188 | . | .
COc1cc(/C=C(/C(=O)c2cccs2)c2nc3ccccc3[nH]2)ccc1O | . | 4.5 | . | . | . | .
Cc1[nH]c2ccccc2c1C(=O)C(=O)NCc1cccs1 | . | . | . | . | . | .
Cc1cccc2c3nc4ccccc4nc3n(CCCN3C(=O)c4ccccc4C3=O)c12 | . | . | . | . | . | .
CCn1c(SCC(=O)Nc2ccc(-c3nc4ccc(C)cc4s3)cc2)nnc1-c1ccccc1 | . | . | 132 | . | . | .
CN(C)C(=O)CCCCCCCCC(=O)N(C)C | . | / | / | / | / | .
Cc1ccccc1SCCNC(=O)CCc1ccccc1 | . | . | 148.7 | . | . | .
O=c1c2ccccc2nc2sc3ccccc3n12 | . | . | 141 | . | . | .
O=C(CCCn1c(=O)[nH]c2ccsc2c1=O)N1CCN(c2ccccn2)CC1 | . | . | . | . | . | 10.8
CCn1c(SCC(=O)NNC(=O)c2ccc(OC)cc2)nnc1-c1ccco1 | . | . | . | . | . | .
FC(F)(F)c1ccc(NC(=S)NC2CCCCC2)cc1 | . | . | . | . | . | .
SMILES | p97 ATPase inh | NF-kB neuron act | STAT1 activator | APP 5'UTR act | Mdm2 ligase inh | Wee1 degr inh
COc1ccccc1NS(=O)(=O)c1ccc(O)c(C(=O)OCC(=O)N2c3ccccc3CC2C)c1 (centres undefined) | . | . | . | . | . | .
Cc1cc(NC(=O)C2CC2)ncc1NC(=O)C12CC3CC(CC(C3)C1)C2 | . | . | . | . | 30 | .
O=C(NCc1ccc2c(c1)OCO2)C1CC(c2ccc(Cl)cc2)=NO1 (centres undefined) | . | . | . | . | . | 8.8
COc1ccccc1C1CCN(C(=O)c2ccco2)CC1 | . | / | / | / | . | .
COC(=O)c1ccc2c(=O)n(CCCCCC(=O)O)c(=S)[nH]c2c1 | . | . | . | . | . | .
O=C(N/N=C/C(Br)=C\c1ccccc1)c1ccc2nc[nH]c2c1 | . | . | . | . | . | .
c1ccc(-n2cnc3cc(NCc4ccncc4)ccc32)cc1 | . | . | . | . | . | .
Cc1cc2nc(-c3ccccn3)c(-c3ccccn3)nc2cc1C | . | / | / | / | / | 9.3
O=C(Nc1nnc(-c2ccccc2)s1)c1ccc(F)cc1 | . | . | . | . | . | .
